The values below come from paper PMC4467529 (Bioorganic & medicinal chemistry, 2015).

For one data set, the target named is iNOS (Mus musculus, UniProt P29477). Put plainly: iNOS inhibitory assay in LPS-induced mouse macrophages. The class given is cell-based. Particulars: LPS-induced RAW264.7 macrophages.
In another data set the test system is NF-κB. The class given is cell-based, human. As to conditions: Homo sapiens, SW1353, read-out: NF-κB IC50. The procedure, abridged: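 SW1353 cells were grown in DMEM/F12 with 10% FBS and electroporated with an NF-κB luciferase plasmid (50 μg/mL; 160 V, one 70-ms pulse). They were plated at 1.25 × 10⁵ cells/well for 24 h. […] Parthenolide was the reference; Sp-1 served as control factor.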

Data set [1] in a line: In vitro cytotoxicity, Neutral Red assay. The class given is cell-based. As to conditions: pig, LLC-PK11 pig kidney epithelial cells. The method, boiled down: (§1)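 Cells were kept in RPMI-1640 with 10% bovine calf serum and amikacin 60 mg/L at 37 °C, 5% CO₂. They were seeded at 25,000 cells/well and grown 24 h, then exposed 48 h to test compound diluted in serum-free medium, tested up to 25 μg/ml. Viability was read by Neutral Red, as % decrease versus vehicle. IC50 came from dose curves, in triplicate, with doxorubicin as reference.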

Data set [2] is described as follows: In vitro cytotoxicity, Neutral Red assay. As to conditions: African green monkey, Vero cells (kidney fibroblasts). Format: cell-based. The method, boiled down:
as §1

A short description of data set [3]: In vitro cytotoxicity, Neutral Red assay. Particulars: human, SK-OV-3 ovary carcinoma cells. The class given is cell-based. The method, boiled down:
(§2)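 Cells grown in RPMI-1640 with 10% bovine calf serum and amikacin (60 mg/L), 37°C, 5% CO₂, 95% humidity. Seeded at 25,000 cells/well, grown 24 h. Test samples diluted in serum-free medium, exposure 48 h. Viable cells counted by Neutral Red uptake; % viability loss against vehicle control. IC50 from dose curves, triplicate, means reported.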

Data set [4] can be described thus: In vitro cytotoxicity, Neutral Red assay. The class given is cell-based. Particulars: human, BT-549 breast ductal carcinoma cells. The method, boiled down: as §1
Data set [5] can be described thus: In vitro cytotoxicity, Neutral Red assay. Format: cell-based. Particulars: human, KB oral epidermal carcinoma cells. The procedure, abridged: as §2
Data set [6] is described as follows: In vitro cytotoxicity, Neutral Red assay. Format: cell-based. Particulars: human, SK-MEL malignant melanoma cells. The method, boiled down: as §1
The conditions of data set [7]: cited from earlier work.

As usually defined, the IC50 is the concentration needed to halve the response being measured. On to `O=c1oc2ccccc2n1CCCCN1CCN(CCCCn2c(=O)oc3ccccc32)CC1` [Compound 3e, 3,3′-(piperazine-1,4-diylbis(butane-4,1-diyl))bis(benzo[d]oxazol-2(3H)-one)], for which the “iNOS inhibitory activity (in words)” value on iNOS was “no activity”. Moreover, the half-maximal inhibitory concentration (IC50) in the data set with NF-κB is > 25 µg/mL. The IC50 at 48 h in [1], in data set [2], in data set [3], in data set [4], in data set [5] and in data set [6] was > 25 µg/mL throughout.
Turning to `O=c1sc2ccccc2n1CCCCN1CCN(CCCCn2c(=O)sc3ccccc32)CC1` [Compound 3f, 3,3′-(piperazine-1,4-diylbis(butane-4,1-diyl))bis(benzo[d]thiazol-2(3H)-one)], the “iNOS inhibitory activity (in words)” value at iNOS was “no activity”. Moreover, the IC50 at 48 h in data set [1], in data set [2], in [3], in data set [4], in [5] and in [6] was > 25 µg/mL in each case.
On to `O=c1oc2ccccc2n1CCCCCCN1CCN(CCCn2c(=O)oc3ccccc32)CC1` [Compound 5m, 3-(3-(4-(6-(2-oxobenzo[d]oxazol-3(2H)-yl)hexyl)piperazin-1-yl)propyl)benzo[d]oxazol-2(3H)-one], for which, in the data set with NF-κB, the IC50 is > 25 µg/mL. The IC50 at 48 h in [1], in data set [2], in data set [3], in [4], in data set [5] and in [6] was > 25 µg/mL in each case.
Regarding `O=C(c1ccccc1)c1ccc2[nH]c(=O)sc2c1` [Compound S-14080], the “anti-inflammatory and antinociceptive activities (in words)” value in [7] was “superior to acetylsalicylic acid and equivalent to glafenine”.
